According to ChEMBL document CHEMBL1122233, “Antihypertensive 9-substituted 1-oxa-4,9-diazaspiro[5.5]undecan-3-ones” (J Med Chem, 1983):

Experiments:
[1] = system: Rattus norvegicus; experiment: (§1) Percentage fall in systolic blood pressure after 3 hours at 50 mg/kg given perorally; assay type: functional, Artery; conditions: route oral
Procedure, shortened: (§2)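 Male Okamoto-Aoki SHR, four per group, with a concurrent vehicle control group. Oral dosing in water (0.1 mL/10 g) on two consecutive mornings. After the day-2 dose, rats were restrained in a 30 °C chamber. Tail-cuff systolic pressure was taken at 1-4 h from four traces per rat. Result is % decrease versus control mean, by 1-tailed t test, p ≤ 0.05.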

[2] = system: Rattus norvegicus; experiment: (§3) Percentage fall in systolic blood pressure after 2 hours at 50 mg/kg given perorally; assay type: functional, Artery; conditions: route oral; procedure, shortened: as §2
[3] = system: Rattus norvegicus; experiment: (§4) Percentage fall in systolic blood pressure after 4 hours at 50 mg/kg given perorally; assay type: functional, Artery; conditions: route oral; procedure, shortened: as §2
[4] = system: Rattus norvegicus; experiment: (§5) Percentage fall in systolic blood pressure after 1 hr at 50 mg/kg given perorally; assay type: functional, Artery; conditions: route oral; procedure, shortened: as §2
[5] = system: Rattus norvegicus; experiment: as §1; assay type: functional, organism-based; parameters: dose 50 mg/kg; conditions: Artery; procedure, shortened: as §2
[6] = system: Rattus norvegicus; experiment: as §4; assay type: functional, organism-based; parameters: dose 50 mg/kg; conditions: Artery; procedure, shortened: as §2
[7] = system: Rattus norvegicus; experiment: Percentage fall in systolic blood pressure after 4 hr at 12.5 mg/kg given perorally; assay type: functional, organism-based; parameters: dose 12.5 mg/kg; conditions: Artery
Procedure, shortened: (§6)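 Male Okamoto-Aoki spontaneously hypertensive rats, trained, in groups of four matched for mean systolic pressure; five treated groups and one vehicle control run concurrently. Oral dosing in water (solution or suspension, 0.1 mL/10 g) on two consecutive mornings. On day 2, rats were restrained at 30.0 ± 1.0 °C and tail-cuff systolic pressure recorded at 1–4 h; percent fall versus control, 1-tail t test, p ≤ 0.05.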

[8] = system: Rattus norvegicus; experiment: (§7) Percentage fall in systolic blood pressure after 1 hr at 12.5 mg/kg given perorally; assay type: functional, organism-based; parameters: dose 12.5 mg/kg; conditions: Artery; procedure, shortened: as §6
[9] = system: Rattus norvegicus; experiment: Percentage fall in systolic blood pressure after 2 hr at 12.5 mg/kg given perorally; assay type: functional, organism-based; parameters: dose 12.5 mg/kg; conditions: Artery; procedure, shortened: as §6
[10] = system: Rattus norvegicus; experiment: Percentage fall in systolic blood pressure after 3 hr at 12.5 mg/kg given perorally; assay type: functional, organism-based; parameters: dose 12.5 mg/kg; conditions: Artery; procedure, shortened: as §6
[11] = system: Rattus norvegicus; experiment: as §7; assay type: functional, Artery; conditions: route oral; procedure, shortened: as §2
[12] = system: Rattus norvegicus; experiment: Percentage fall in systolic blood pressure after 3 hours at 12.5 mg/kg given perorally; assay type: functional, Artery; conditions: route oral; procedure, shortened: as §2
[13] = system: Rattus norvegicus; experiment: Percentage fall in systolic blood pressure after 4 hours at 12.5 mg/kg given perorally; assay type: functional, Artery; conditions: route oral; procedure, shortened: as §2
[14] = system: Rattus norvegicus; experiment: Percentage fall in systolic blood pressure after 2 hours at 12.5 mg/kg given perorally; assay type: functional, Artery; conditions: route oral; procedure, shortened: as §2
[15] = system: Rattus norvegicus; experiment: as §3; assay type: functional, organism-based; parameters: dose 50 mg/kg; conditions: Artery; procedure, shortened: as §2
[16] = system: Rattus norvegicus; experiment: as §5; assay type: functional, organism-based; parameters: dose 50 mg/kg; conditions: Artery; procedure, shortened: as §6

| SMILES | Decrease in SBP [1] [%] | Decrease in SBP [2] [%] | Decrease in SBP [3] [%] | Decrease in SBP [4] [%] | Decrease in SBP [5] | Decrease in SBP [6] | further results |
| --- | --- | --- | --- | --- | --- | --- | --- |
| CCC1NC(=O)COC12CCN(CC(O)C1COc3ccccc3O1)CC2 (stereo not drawn) | 36 | 44 | 26 | 40 | – | – | – |
| NCC1CCN(CCc2c[nH]c3ccccc23)CC1 | – | 24 | 20 | 20 | Not significant | – | – |
| CCC(=O)NCC1CCN(CCc2c[nH]c3ccccc23)CC1 | 15 | 23 | – | 23 | – | Not significant | – |
| O=C1COC2(CCN(CCCOc3ccccc3)CC2)CN1 | – | – | – | – | – | – | Decrease in SBP [7]: Not significant; Decrease in SBP [8]: Not significant; Decrease in SBP [9]: Not significant; Decrease in SBP [10]: Not significant |
| COC1(CNC(=O)c2ccccc2)CCN(CCc2c[nH]c3ccccc23)CC1 | 22 | 28 | – | 30 | – | Not significant | – |
| COCC(=O)NCC1CCN(CCc2c[nH]c3ccccc23)CC1 | 13 | 18 | 26 | 20 | – | – | – |
| CCN1CC2(CCN(CCc3c[nH]c4ccccc34)CC2)OCC1=O | 28 | 33 | 42 | 55 | – | – | Decrease in SBP [11]: 22%; Decrease in SBP [12]: 30%; Decrease in SBP [13]: 21%; Decrease in SBP [14]: 33% |
| COc1ccc(CCN2CCC3(CC2)CNC(=O)CO3)cc1OC | – | – | – | – | Not significant | Not significant | Decrease in SBP [15]: Not significant; Decrease in SBP [16]: Not significant |
| O=C1COC2(CCN(CCc3ccc(Cl)cc3)CC2)CN1 | – | – | – | – | – | – | Decrease in SBP [7]: Not significant; Decrease in SBP [8]: Not significant; Decrease in SBP [9]: Not significant; Decrease in SBP [10]: Not significant |
| CN1CC2(CCN(CC(O)C3COc4ccccc4O3)CC2)OCC1=O (stereo in doubt; 61) | – | – | – | – | – | – | Decrease in SBP [10]: Not significant |
| O=C1COC2(CCN(CCc3c[nH]c4ccccc34)CC2)C(c2ccccc2)N1 (stereo not drawn) | – | 19 | – | 21 | Not significant | Not significant | – |
| COc1cc2c(cc1OC)[C@@H]1C[C@@]3(CCN1CC2)CN(C)C(=O)CO3 | – | – | – | – | Not significant | Not significant | Decrease in SBP [15]: Not significant; Decrease in SBP [16]: Not significant |
| CC(=O)NCC1CCN(CCc2c[nH]c3ccccc23)CC1 | 15 | 26 | 26 | 30 | – | – | – |
| CC1OC2(CCN(CCc3c[nH]c4ccccc34)CC2)CN(C)C1=O (stereo not drawn) | – | – | – | 32 | Not significant | Not significant | Decrease in SBP [15]: Not significant |
| CCC1OC2(CCN(CCc3c[nH]c4ccccc34)CC2)CN(C)C1=O (stereo not drawn) | – | – | – | 16 | Not significant | Not significant | Decrease in SBP [15]: Not significant |
| CCC1N(C)C(=O)COC12CCN(CCc1c[nH]c3ccccc13)CC2 (stereo not drawn) | – | – | – | – | Not significant | Not significant | Decrease in SBP [15]: Not significant; Decrease in SBP [16]: Not significant |
| CC1OC2(CCN(CCc3c[nH]c4ccccc34)CC2)CNC1=O (stereo not drawn) | 21 | 36 | 26 | 30 | – | – | – |
| O=C1COC2(CCN(CCc3ccc(F)cc3)CC2)CN1 | – | – | – | – | – | – | Decrease in SBP [7]: Not significant; Decrease in SBP [8]: Not significant; Decrease in SBP [9]: Not significant; Decrease in SBP [10]: Not significant |
| CCCN1CC2(CCN(CCc3c[nH]c4ccccc34)CC2)OCC1=O | 22 | 22 | 39 | 47 | – | – | Decrease in SBP [11]: 18%; Decrease in SBP [12]: 24%; Decrease in SBP [13]: 16%; Decrease in SBP [14]: 26% |
| COC1(CNC(C)=O)CCN(CCc2c[nH]c3ccccc23)CC1 | – | – | – | 17 | Not significant | Not significant | Decrease in SBP [15]: Not significant |
| O=C1COC2(CCN(CCc3c[nH]c4ccccc34)CC2)CN1Cc1ccccc1 | – | – | – | 18 | Not significant | Not significant | Decrease in SBP [15]: Not significant |
| CCN1C(=O)COC2(CCN(CCc3c[nH]c4ccccc34)CC2)C1C (stereo not drawn) | – | – | – | 20 | Not significant | Not significant | Decrease in SBP [15]: Not significant |
| COc1ccc(CCN2CCC3(CC2)CNC(=O)CO3)cc1 | – | – | – | – | – | – | Decrease in SBP [7]: Not significant; Decrease in SBP [8]: Not significant; Decrease in SBP [9]: Not significant; Decrease in SBP [10]: Not significant |
| CC1N(C)C(=O)COC12CCN(CCc1c[nH]c3ccccc13)CC2 (stereo not drawn) | – | 22 | – | 29 | Not significant | Not significant | – |
| O=C(NCC1CCN(CCc2c[nH]c3ccccc23)CC1)c1ccccc1 | 30 | 27 | 32 | – | – | – | Decrease in SBP [16]: Not significant |
| O=C1COC2(CCN(C3CCc4ccccc4C3)CC2)CN1 (stereo not drawn) | 23 | 24 | 20 | 28 | – | – | – |
| CCC1OC2(CCN(CCc3c[nH]c4ccccc34)CC2)CNC1=O (stereo not drawn) | 15 | 23 | – | 26 | – | Not significant | – |
